# Measurements as given in ChEMBL document CHEMBL5058577, “EUbOPEN Chemogenomics Library 2 (Multiplex)” (2022).
# System: U2OS
# Experiment: Multiplex assay against U2OS
# Format: toxicity, cell-based
# Settings: human
# Outline: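 Live cells carried four stains from seeding: Hoechst33342, BioTracker Green Microtubule Cytoskeleton Dye, MitoTracker Red and Annexin V Alexa Fluor 680. They were imaged on a CQ1 microscope at 37°C and 5% CO2 after compound addition. Using CellPathfinder machine-learning gating, cells were split into Hoechst high-intensity objects or normal cells, normal cells into healthy, pyknosed or fragmented nuclei, and pyknosed cells into mitotic or apoptotic; tubulin, mitochondrial-mass and membrane-permeability phenotypes are per cents of healthy-nucleus cells.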
# [1] = 12 h, 1 µM, compound concentration 1 uM, replicate 1
# [2] = 12 h, 1 µM, compound concentration 1 uM, replicate 2
# [3] = 12 h, 10 µM, compound concentration 10 uM, replicate 1
# [4] = 12 h, 10 µM, compound concentration 10 uM, replicate 2
# [5] = 24 h, 1 µM, compound concentration 1 uM, replicate 1
# [6] = 24 h, 1 µM, compound concentration 1 uM, replicate 2
# [7] = 24 h, 10 µM, compound concentration 10 uM, replicate 1
# [8] = 24 h, 10 µM, compound concentration 10 uM, replicate 2
# [9] = 48 h, 1 µM, compound concentration 1 uM, replicate 1
# [10] = 48 h, 1 µM, compound concentration 1 uM, replicate 2
# [11] = 48 h, 10 µM, compound concentration 10 uM, replicate 1
# [12] = 48 h, 10 µM, compound concentration 10 uM, replicate 2
smiles,measurement,setting,value
Cl.NCCc1ccc(O)c(O)c1 [DOPAMINE HYDROCHLORIDE],Population Apoptotic (%),[1],100%
same,Population Fragmented Nuclei (%),[1],23%
same,Population Healthy Nuclei (%),[1],67%
same,Population Hoechst High Intensity Objects (%),[1],3%
same,Population Membrane Permeable-Phenotype (%),[1],5%
same,Population Mitochondria Different-Phenotype (%),[1],1%
same,Population Mitotic Cells (%),[1],0%
same,Population Normal (%),[1],96%
same,Population Pyknosed Nuclei (%),[1],9%
same,Population Tubulin-Different-Phenotype (%),[1],2%
same,Total Cell Count,[1],237
same,Population Apoptotic (%),[2],83%
same,Population Fragmented Nuclei (%),[2],15%
same,Population Healthy Nuclei (%),[2],72%
same,Population Hoechst High Intensity Objects (%),[2],1%
same,Population Membrane Permeable-Phenotype (%),[2],8%
same,Population Mitochondria Different-Phenotype (%),[2],2%
same,Population Mitotic Cells (%),[2],16%
same,Population Normal (%),[2],98%
same,Population Pyknosed Nuclei (%),[2],11%
same,Population Tubulin-Different-Phenotype (%),[2],5%
same,Total Cell Count,[2],104
same,Population Apoptotic (%),[3],80%
same,Population Fragmented Nuclei (%),[3],21%
same,Population Healthy Nuclei (%),[3],65%
same,Population Hoechst High Intensity Objects (%),[3],3%
same,Population Membrane Permeable-Phenotype (%),[3],2%
same,Population Mitochondria Different-Phenotype (%),[3],1%
same,Population Mitotic Cells (%),[3],20%
same,Population Normal (%),[3],96%
same,Population Pyknosed Nuclei (%),[3],12%
same,Population Tubulin-Different-Phenotype (%),[3],1%
same,Total Cell Count,[3],204
same,Population Apoptotic (%),[4],75%
same,Population Fragmented Nuclei (%),[4],18%
same,Population Healthy Nuclei (%),[4],76%
same,Population Hoechst High Intensity Objects (%),[4],0%
same,Population Membrane Permeable-Phenotype (%),[4],4%
same,Population Mitotic Cells (%),[4],25%
same,Population Normal (%),[4],100%
same,Population Pyknosed Nuclei (%),[4],4%
same,Total Cell Count,[4],95
same,Population Apoptotic (%),[5],90%
same,Population Fragmented Nuclei (%),[5],18%
same,Population Healthy Nuclei (%),[5],69%
same,Population Hoechst High Intensity Objects (%),[5],4%
same,Population Membrane Permeable-Phenotype (%),[5],7%
same,Population Mitochondria Different-Phenotype (%),[5],2%
same,Population Mitotic Cells (%),[5],10%
same,Population Normal (%),[5],95%
same,Population Pyknosed Nuclei (%),[5],11%
same,Population Tubulin-Different-Phenotype (%),[5],5%
same,Total Cell Count,[5],263
same,Population Apoptotic (%),[6],80%
same,Population Fragmented Nuclei (%),[6],14%
same,Population Healthy Nuclei (%),[6],77%
same,Population Hoechst High Intensity Objects (%),[6],1%
same,Population Membrane Permeable-Phenotype (%),[6],4%
same,Population Mitochondria Different-Phenotype (%),[6],1%
same,Population Mitotic Cells (%),[6],20%
same,Population Normal (%),[6],98%
same,Population Pyknosed Nuclei (%),[6],7%
same,Population Tubulin-Different-Phenotype (%),[6],2%
same,Total Cell Count,[6],132
same,Population Apoptotic (%),[7],92%
same,Population Fragmented Nuclei (%),[7],18%
same,Population Healthy Nuclei (%),[7],70%
same,Population Hoechst High Intensity Objects (%),[7],2%
same,Population Membrane Permeable-Phenotype (%),[7],4%
same,Population Mitochondria Different-Phenotype (%),[7],0%
same,Population Mitotic Cells (%),[7],8%
same,Population Normal (%),[7],97%
same,Population Pyknosed Nuclei (%),[7],10%
same,Population Tubulin-Different-Phenotype (%),[7],1%
same,Total Cell Count,[7],245
same,Population Apoptotic (%),[8],87%
same,Population Fragmented Nuclei (%),[8],15%
same,Population Healthy Nuclei (%),[8],77%
same,Population Hoechst High Intensity Objects (%),[8],0%
same,Population Membrane Permeable-Phenotype (%),[8],1%
same,Population Mitotic Cells (%),[8],12%
same,Population Normal (%),[8],99%
same,Population Pyknosed Nuclei (%),[8],7%
same,Total Cell Count,[8],111
same,Population Apoptotic (%),[9],90%
same,Population Fragmented Nuclei (%),[9],17%
same,Population Healthy Nuclei (%),[9],70%
same,Population Hoechst High Intensity Objects (%),[9],2%
same,Population Membrane Permeable-Phenotype (%),[9],5%
same,Population Mitochondria Different-Phenotype (%),[9],3%
same,Population Mitotic Cells (%),[9],9%
same,Population Normal (%),[9],97%
same,Population Pyknosed Nuclei (%),[9],11%
same,Population Tubulin-Different-Phenotype (%),[9],4%
same,Total Cell Count,[9],363
same,Population Apoptotic (%),[10],89%
same,Population Fragmented Nuclei (%),[10],14%
same,Population Healthy Nuclei (%),[10],73%
same,Population Membrane Permeable-Phenotype (%),[10],7%
same,Population Mitochondria Different-Phenotype (%),[10],4%
same,Population Mitotic Cells (%),[10],10%
same,Population Tubulin-Different-Phenotype (%),[10],3%
same,Total Cell Count,[10],172
same,Population Apoptotic (%),[11],85%
same,Population Fragmented Nuclei (%),[11],18%
same,Population Healthy Nuclei (%),[11],66%
same,Population Hoechst High Intensity Objects (%),[11],2%
same,Population Membrane Permeable-Phenotype (%),[11],7%
same,Population Mitochondria Different-Phenotype (%),[11],3%
same,Population Mitotic Cells (%),[11],14%
same,Population Normal (%),[11],97%
same,Population Pyknosed Nuclei (%),[11],14%
same,Population Tubulin-Different-Phenotype (%),[11],5%
same,Total Cell Count,[11],338
same,Population Apoptotic (%),[12],100%
same,Population Fragmented Nuclei (%),[12],14%
same,Population Healthy Nuclei (%),[12],76%
same,Population Hoechst High Intensity Objects (%),[12],1%
same,Population Membrane Permeable-Phenotype (%),[12],2%
same,Population Mitochondria Different-Phenotype (%),[12],2%
same,Population Mitotic Cells (%),[12],0%
same,Population Normal (%),[12],98%
same,Population Pyknosed Nuclei (%),[12],8%
same,Population Tubulin-Different-Phenotype (%),[12],2%
same,Total Cell Count,[12],179
